{"source": "ChEMBL document CHEMBL5696442", "about": "“Discovery of type II inhibitors of TGFβ-activated kinase 1 (TAK1) and mitogen-activated protein kinase kinase kinase kinase 2 (MAP4K2)” (J Med Chem, 2015)", "key": {"[1]": {"tested_on": "MEF", "experiment": "Inhibition of TGF-beta induced p38 MAPK phosphorylation level in wild type mouse MEF cells incubated for 1 hr followed by TGF-beta stimulation by Western blot analysis", "type": "functional, cell-based", "settings": "dose <= 500.0 nM"}, "[2]": {"target": "Cyclin-dependent kinase 4 (Homo sapiens) (UniProt P11802)", "sequence (P11802 whole entry)": "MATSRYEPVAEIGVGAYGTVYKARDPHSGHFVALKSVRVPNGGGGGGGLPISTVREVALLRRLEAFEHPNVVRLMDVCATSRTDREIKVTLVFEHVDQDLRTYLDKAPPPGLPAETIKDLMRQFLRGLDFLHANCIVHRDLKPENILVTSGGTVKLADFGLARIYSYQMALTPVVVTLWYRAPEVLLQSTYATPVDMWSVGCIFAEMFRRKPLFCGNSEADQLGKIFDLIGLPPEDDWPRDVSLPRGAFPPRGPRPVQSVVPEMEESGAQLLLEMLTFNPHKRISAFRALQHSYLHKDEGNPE", "experiment": "Inhibition of CDK4 Lys2 labeling site in human A-375 cells at 0.5 uM by KiNativ Profiling analysis relative to control", "type": "cell-based", "outline": "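Live A375 melanoma cells were treated with compound at 5 or 0.5 μM. The cells were then lysed, and the lysates were labeled with a lysine-reactive ATP or ADP-biotin acyl probe (KiNativ). Inhibition is the compound's protection of each kinase labeling-site peptide from probe labeling, relative to untreated control.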"}, "[3]": {"target": "T1, Serine/threonine-protein kinase Nek9 (Homo sapiens) (UniProt Q8TD19)", "T1 sequence (whole entry)": "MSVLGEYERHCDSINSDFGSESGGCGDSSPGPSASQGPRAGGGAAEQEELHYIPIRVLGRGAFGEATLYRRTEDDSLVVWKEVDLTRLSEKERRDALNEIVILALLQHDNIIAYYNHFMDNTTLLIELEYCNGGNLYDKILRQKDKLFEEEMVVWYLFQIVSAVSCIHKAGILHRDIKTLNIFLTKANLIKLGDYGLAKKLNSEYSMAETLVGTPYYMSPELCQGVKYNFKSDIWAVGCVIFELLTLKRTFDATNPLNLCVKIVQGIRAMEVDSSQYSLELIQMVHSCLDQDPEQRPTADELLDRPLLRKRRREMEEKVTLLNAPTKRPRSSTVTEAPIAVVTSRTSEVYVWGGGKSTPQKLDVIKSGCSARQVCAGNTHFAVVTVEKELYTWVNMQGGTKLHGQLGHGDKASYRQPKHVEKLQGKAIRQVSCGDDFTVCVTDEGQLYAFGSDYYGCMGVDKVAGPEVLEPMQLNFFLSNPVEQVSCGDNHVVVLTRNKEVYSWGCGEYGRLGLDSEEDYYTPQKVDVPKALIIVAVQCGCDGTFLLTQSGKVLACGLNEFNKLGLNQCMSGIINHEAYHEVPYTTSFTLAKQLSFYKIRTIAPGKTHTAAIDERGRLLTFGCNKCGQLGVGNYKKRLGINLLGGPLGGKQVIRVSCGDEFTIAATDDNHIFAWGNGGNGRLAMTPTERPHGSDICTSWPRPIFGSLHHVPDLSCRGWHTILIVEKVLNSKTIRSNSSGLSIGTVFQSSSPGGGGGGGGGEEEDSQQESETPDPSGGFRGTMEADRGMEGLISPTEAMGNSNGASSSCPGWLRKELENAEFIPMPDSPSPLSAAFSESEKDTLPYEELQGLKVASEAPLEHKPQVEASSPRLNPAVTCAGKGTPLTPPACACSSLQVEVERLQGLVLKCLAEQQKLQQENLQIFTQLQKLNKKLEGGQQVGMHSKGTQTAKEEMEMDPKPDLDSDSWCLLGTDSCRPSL", "experiment": "Inhibition of NEK9 ACT labeling site in human A-375 cells at 0.05 uM by KiNativ Profiling analysis relative to control", "type": "cell-based"}, "[4]": {"target": "Serine/threonine-protein kinase 26 (Homo sapiens) (UniProt Q9P289)", "sequence (Q9P289 2-416 limits assumed)": "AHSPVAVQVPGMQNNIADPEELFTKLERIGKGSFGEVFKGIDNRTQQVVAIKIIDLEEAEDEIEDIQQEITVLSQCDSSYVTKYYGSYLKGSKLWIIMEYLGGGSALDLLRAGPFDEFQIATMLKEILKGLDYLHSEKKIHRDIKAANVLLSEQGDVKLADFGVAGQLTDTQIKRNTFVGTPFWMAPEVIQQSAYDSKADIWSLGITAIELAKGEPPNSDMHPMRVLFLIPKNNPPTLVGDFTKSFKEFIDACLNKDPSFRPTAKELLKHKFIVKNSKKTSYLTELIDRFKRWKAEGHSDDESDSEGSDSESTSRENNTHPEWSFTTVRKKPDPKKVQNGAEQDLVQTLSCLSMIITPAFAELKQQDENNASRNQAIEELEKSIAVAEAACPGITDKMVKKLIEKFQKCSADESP", "experiment": "Inhibition of MST4 Lys1 labeling site in human A-375 cells at 0.5 uM by KiNativ Profiling analysis relative to control", "type": "cell-based"}, "[5]": {"target": "5'-AMP-activated protein kinase catalytic subunit alpha-1 (Homo sapiens) (UniProt Q13131)", "sequence (Q13131 whole entry, looked up)": "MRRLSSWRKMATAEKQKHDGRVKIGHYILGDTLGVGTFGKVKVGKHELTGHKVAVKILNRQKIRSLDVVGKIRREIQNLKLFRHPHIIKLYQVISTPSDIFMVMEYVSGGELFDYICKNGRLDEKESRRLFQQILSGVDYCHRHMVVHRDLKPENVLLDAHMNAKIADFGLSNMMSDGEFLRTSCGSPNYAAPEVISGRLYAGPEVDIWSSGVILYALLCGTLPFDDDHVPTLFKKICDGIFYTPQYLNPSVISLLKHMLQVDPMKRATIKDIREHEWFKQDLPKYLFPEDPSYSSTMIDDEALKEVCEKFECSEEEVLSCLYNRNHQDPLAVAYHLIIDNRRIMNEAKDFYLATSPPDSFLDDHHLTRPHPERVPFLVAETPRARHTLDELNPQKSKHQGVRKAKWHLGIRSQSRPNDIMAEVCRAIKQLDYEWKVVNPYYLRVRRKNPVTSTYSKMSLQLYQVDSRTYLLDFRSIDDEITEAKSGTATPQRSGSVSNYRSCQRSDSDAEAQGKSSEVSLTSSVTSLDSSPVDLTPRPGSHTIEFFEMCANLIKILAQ", "experiment": "Inhibition of AMPKa1 Lys1 labeling site in human A-375 cells at 0.05 uM by KiNativ Profiling analysis relative to control", "type": "cell-based"}, "[6]": {"target": "T1, Serine/threonine-protein kinase Nek9 (Homo sapiens)", "experiment": "Inhibition of NEK9 Lys1 labeling site harbouring RTEDDSLVVWKEVDLTR in human A-375 cells at 0.05 uM by KiNativ Profiling analysis relative to control", "type": "cell-based"}, "[7]": {"target": "Serine/threonine-protein kinase 25 (Homo sapiens) (UniProt O00506)", "sequence (O00506 whole entry, looked up)": "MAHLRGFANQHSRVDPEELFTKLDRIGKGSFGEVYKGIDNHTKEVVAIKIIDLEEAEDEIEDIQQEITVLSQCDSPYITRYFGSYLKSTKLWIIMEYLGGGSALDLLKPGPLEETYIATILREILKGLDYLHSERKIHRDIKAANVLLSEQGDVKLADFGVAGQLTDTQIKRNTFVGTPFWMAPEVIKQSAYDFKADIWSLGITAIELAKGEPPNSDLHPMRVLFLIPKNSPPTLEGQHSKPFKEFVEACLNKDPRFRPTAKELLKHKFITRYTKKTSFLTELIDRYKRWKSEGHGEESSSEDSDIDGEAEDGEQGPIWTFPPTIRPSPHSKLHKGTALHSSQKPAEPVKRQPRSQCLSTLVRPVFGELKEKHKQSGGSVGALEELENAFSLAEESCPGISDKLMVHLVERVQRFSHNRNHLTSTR", "experiment": "Inhibition of YSK1 ACT labeling site in human A-375 cells at 0.05 uM by KiNativ Profiling analysis relative to control", "type": "cell-based"}, "[8]": {"target": "T2, Aurora kinase A (Homo sapiens) (UniProt O14965)", "T2 sequence (whole entry)": "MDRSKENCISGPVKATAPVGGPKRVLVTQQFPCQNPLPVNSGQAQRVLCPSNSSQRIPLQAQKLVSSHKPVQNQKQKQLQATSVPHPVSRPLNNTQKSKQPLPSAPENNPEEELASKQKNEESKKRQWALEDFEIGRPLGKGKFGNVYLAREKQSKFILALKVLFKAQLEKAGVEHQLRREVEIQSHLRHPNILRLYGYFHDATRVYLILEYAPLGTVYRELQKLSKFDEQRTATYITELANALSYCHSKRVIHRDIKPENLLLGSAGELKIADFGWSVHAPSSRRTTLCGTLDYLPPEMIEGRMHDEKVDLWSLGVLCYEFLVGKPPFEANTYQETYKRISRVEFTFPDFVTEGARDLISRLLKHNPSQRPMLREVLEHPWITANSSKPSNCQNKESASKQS", "experiment": "Inhibition of AurA ATP Loop labeling site in human A-375 cells at 0.5 uM by KiNativ Profiling analysis relative to control", "type": "cell-based", "outline": "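Live A375 melanoma cells were treated with compound at 5 or 0.5 μM, then lysed. The lysates were labeled with a lysine-reactive ATP or ADP-biotin probe. Kinase protection from probe labeling was measured by KiNativ.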"}, "[9]": {"target": "DNA-PK/Ku70/Ku85 (Homo sapiens) (UniProt P78527+P12956+P13010)", "experiment": "Inhibition of DNAPK ATP labeling site harbouring GHDEREHPFLVKGGEDLRQDQR in human A-375 cells at 5 uM by KiNativ Profiling analysis relative to control", "type": "cell-based", "outline": "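Live A375 melanoma cells were treated with compound at 0.5 or 5 μM, then lysed. Lysates were labeled with a lysine-reactive ATP or ADP-biotin probe. The read-out was protection of each kinase probe-labeling site from labeling, relative to control.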"}}}
{"smiles": "CNc1cc(Oc2cc(C(=O)Nc3cc(-n4cnc(C)c4)cc(C(F)(F)F)c3)ccc2C)ncn1", "values": [{"measurement": "inhibition", "setting": "[1]", "result": "Dose-Dependent Effect"}]}
{"smiles": "CNc1cc(Oc2cc(C(=O)Nc3cc(N4CCN(C)CC4)cc(C(F)(F)F)c3)ccc2C)ncn1", "values": [{"measurement": "inhibition", "setting": "[1]", "result": "Dose-Dependent Effect"}]}
{"smiles": "CCN1CCN(Cc2ccc(NC(=O)c3ccc(C)c(Oc4ccnc5[nH]ccc45)c3)cc2C(F)(F)F)CC1", "values": [{"measurement": "inhibition", "setting": "[2]", "result": 5.7, "unit": "%"}, {"measurement": "inhibition", "setting": "[3]", "result": 8.1, "unit": "%"}, {"measurement": "inhibition", "setting": "[4]", "result": -0.4, "unit": "%"}, {"measurement": "inhibition", "setting": "[5]", "result": 13.4, "unit": "%"}, {"measurement": "inhibition", "setting": "[6]", "result": 1.8, "unit": "%"}, {"measurement": "inhibition", "setting": "[7]", "result": 22.4, "unit": "%"}, {"measurement": "inhibition", "setting": "[8]", "result": 31.2, "unit": "%"}, {"measurement": "inhibition", "setting": "[9]", "result": 9.9, "unit": "%"}]}
{"smiles": "CCN1CCN(Cc2ccc(NC(=O)c3ccc(C)c(/C=C/c4cnc5[nH]ccc5c4OC)c3)cc2C(F)(F)F)CC1", "values": [{"measurement": "inhibition", "setting": "[2]", "result": 9.2, "unit": "%"}, {"measurement": "inhibition", "setting": "[3]", "result": -4.6, "unit": "%"}, {"measurement": "inhibition", "setting": "[4]", "result": 2.8, "unit": "%"}, {"measurement": "inhibition", "setting": "[5]", "result": 7.4, "unit": "%"}, {"measurement": "inhibition", "setting": "[6]", "result": 18.8, "unit": "%"}, {"measurement": "inhibition", "setting": "[7]", "result": 13.5, "unit": "%"}, {"measurement": "inhibition", "setting": "[8]", "result": 30.2, "unit": "%"}, {"measurement": "inhibition", "setting": "[9]", "result": -4.9, "unit": "%"}]}
